According to ChEMBL document CHEMBL2057082, “Discovery of N-(4-methoxy-7-methylbenzo[d]thiazol-2-yl)isonicatinamide, ML293, as a novel, selective and brain penetrant positive allosteric modulator of the muscarinic 4 (M4) receptor” (Bioorg Med Chem Lett, 2012):
The source made the active and inactive calls. No cut-off for these calls is given here.

Assays:
Type in all cases: functional, cell-based
[1] = target: T1, Muscarinic acetylcholine receptor M4 (Homo sapiens) (UniProt P08173); test: (§1) Positive allosteric modulation of human M4 receptor expressed in CHO-K1 cells coexpressing Gqi5 assessed as potentiation of acetylcholine-mediated calcium mobilization incubated for 144 secs prior to acetylcholine addition by Fluo-4-AM staining
T1 sequence (whole entry): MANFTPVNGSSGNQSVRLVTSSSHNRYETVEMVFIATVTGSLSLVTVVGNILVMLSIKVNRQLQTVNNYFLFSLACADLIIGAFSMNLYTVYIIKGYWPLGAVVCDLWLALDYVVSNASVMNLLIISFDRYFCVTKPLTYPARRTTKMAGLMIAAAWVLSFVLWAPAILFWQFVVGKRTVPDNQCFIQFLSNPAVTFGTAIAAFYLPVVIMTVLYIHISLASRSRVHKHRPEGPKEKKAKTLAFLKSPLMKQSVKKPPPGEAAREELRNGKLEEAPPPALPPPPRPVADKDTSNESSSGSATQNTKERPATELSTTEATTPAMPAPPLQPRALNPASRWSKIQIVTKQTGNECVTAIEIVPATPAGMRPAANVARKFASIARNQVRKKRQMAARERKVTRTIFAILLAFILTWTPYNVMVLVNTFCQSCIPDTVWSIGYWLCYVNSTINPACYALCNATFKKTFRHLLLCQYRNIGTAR
In short: (§2)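 hM4 stably cotransfected with chimeric Gqi5 in CHO-K1 cells. Cells plated overnight at 37 °C, loaded with Fluo-4 AM for 45 min at 37 °C in HBSS/20 mM HEPES/2.5 mM probenecid. Compound pretreated 144 s (0.3% DMSO final), then EC20 ACh, then EC80 ACh 86 s later; kinetic fluorescence at 37 °C.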

[2] = target: T2, Muscarinic acetylcholine receptor M4 (Homo sapiens, UniProt P08173); test: as §1; in short: as §2
T2 sequence (P08173 whole entry): T1 sequence (whole entry)

[3] = target: T1, Muscarinic acetylcholine receptor M4 (Homo sapiens); test: Positive allosteric modulation of human M4 receptor expressed in CHO-K1 cells coexpressing Gqi5 assessed as potentiation of acetylcholine-mediated calcium mobilization incubated for 144 secs prior to acetylcholine addition by Fluo-4-AM staining relative to acetylcholine
In short: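 hM4-Gqi5 CHO-K1 cells, plated overnight, loaded with Fluo-4 AM (45 min, 37 °C). Compound (0.3% DMSO final) preincubated 144 s, then ACh EC20 added, and EC80 added 86 s later; 1 mM ACh wells for normalization. Calcium read at 37 °C, normalized to baseline and then to maximal ACh response. EC50 from four-parameter logistic fit; three independent determinations in triplicate.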

Row | SMILES | pEC50 [1] | EC50 [2] | %max [3]
1 | COc1ccc(C)c2sc(NC(=O)c3ccc(F)cc3)nc12 | inactive |  | 
2 | COc1ccc(C)c2sc(NC(=O)C3=C(C)OCCO3)nc12 | inactive |  | 
3 | COc1ccc(C)c2sc(NS(=O)(=O)c3ccc(F)cc3F)nc12 | inactive |  | 
4 | COc1ccc(C)c2sc(NS(=O)(=O)c3cnn(C)c3)nc12 | inactive |  | 
5 | COc1ccc(C)c2sc(C(=O)NCc3ccncc3)nc12 | inactive |  | 
6 | COc1ccc(C)c2sc(NS(=O)(=O)c3cccc(C)c3)nc12 | inactive |  | 
7 | COc1ccc(C)c2sc(NC(=O)Nc3ccncc3)nc12 | inactive |  | 
8 | COc1ccc(C)c2sc(NC(=O)c3c(F)cccc3F)nc12 | inactive |  | 
9 | COc1ccc(C)c2sc(NS(=O)(=O)c3ccc4occc4c3)nc12 | inactive |  | 
10 | COc1ccc(C)c2sc(NC(=O)c3ccco3)nc12 |  | 1.35 µM | 51.8%
11 | COc1ccc(C)c2sc(NS(=O)(=O)c3cccc(Cl)c3)nc12 | inactive |  | 
12 | COc1ccc(C)c2sc(NC(=O)c3ccc(F)cc3F)nc12 | inactive |  | 
13 | COc1ccc(C)c2sc(NC(=O)NCc3ccncc3)nc12 | inactive |  | 
14 | COc1ccc(C)c2sc(NS(=O)(=O)c3cc(C)ccn3)nc12 | inactive |  | 
15 | COc1ccc(C)c2sc(NC(=O)c3cc(F)cc(F)c3)nc12 | inactive |  | 
16 | COc1ccc(C)c2sc(C(=O)Nc3ccc(C)nc3)nc12 | inactive |  | 
17 | COc1ccc(C)c2sc(C(=O)NC3CC3)nc12 |  | 7.76 µM | 35.6%
18 | COCC(=O)Nc1nc2c(OC)ccc(C)c2s1 |  | > 10 µM | 43.2%
19 | COc1ccc(C)c2sc(NC(=O)c3ccc(F)c(F)c3)nc12 | inactive |  | 
20 | COc1ccc(C)c2sc(NS(=O)(=O)c3ccc(C(F)(F)F)cc3)nc12 | inactive |  | 
21 | COc1ccc(C)c2sc(NC(=O)c3ccc(C)cc3)nc12 | inactive |  | 
22 | COc1ccc(C)c2sc(NC(=O)CC(C)(C)C)nc12 | inactive |  | 

Continued, values first:

Row | pEC50 [1] | EC50 [2] | %max [3] | SMILES
23 | inactive |  |  | COc1ccc(C)c2sc(NC(=O)N3CCCCC3)nc12
24 |  | > 10 µM | 44% | COc1ccc(C)c2sc(NC(=O)C3CCCOC3)nc12 (centres undefined)
25 |  | > 10 µM | 52.2% | COc1ccc(C)c2sc(NC(=O)C3CCC3)nc12
26 | inactive |  |  | COc1ccc(C)c2sc(NC(=O)NC3CCC3)nc12
27 |  | > 10 µM | 39.3% | COc1ccc(C)c2sc(NC(=O)NC3CC3)nc12
28 | inactive |  |  | COc1ccc(C)c2sc(NC(=O)CCc3ccccc3)nc12
29 |  | > 10 µM | 43.7% | COc1ccc(C)c2sc(NC(=O)C3CCCCC3)nc12
30 |  | > 10 µM | 66.5% | COc1ccc(C)c2sc(NC(=O)C3CC3C)nc12 (centres undefined)
31 |  | > 10 µM | 45% | COc1ccc(C)c2sc(NC(=O)C3CCCC3)nc12
32 | inactive |  |  | CCCCC1CC1C(=O)Nc1nc2c(OC)ccc(C)c2s1 (centres undefined)
33 |  | > 10 µM | 61.5% | COc1ccc(C)c2sc(NC(=O)C3CC3)nc12
34 | inactive |  |  | O=C(Nc1nc2cccnc2s1)c1cccnn1
35 | inactive |  |  | COc1ccc(C)c2sc(NC(=O)CC3CC3)nc12
36 |  | > 10 µM | 43.5% | COc1ccc(C)c2sc(NC(=O)N3CCCC3)nc12
37 | inactive |  |  | COc1ccc(C)c2sc(NC(=O)c3ccccn3)nc12
38 |  | 2.82 µM | 36.5% | COc1cccc2sc(NC(=O)c3ccncc3)nc12
39 |  | 7.08 µM | 36.5% | COc1ccc(C)c2sc(NC(=O)NC3CCCC3)nc12
40 | inactive |  |  | COc1ccc(C)c2sc(NC(C)=O)nc12
41 | inactive |  |  | O=C(Nc1nc2cccnc2s1)C1CCC1
42 | inactive |  |  | O=C(Nc1nc2cccnc2s1)C1CCCC1
43 | inactive |  |  | COc1ccc(C)c2sc(C(=O)NC3CCCCC3)nc12
44 | inactive |  |  | O=C(Nc1nc2ccccc2s1)C1CCCCO1 (centres undefined)
45 | inactive |  |  | COc1ccc2nc(NC(=O)c3ccncc3)sc2n1
46 | inactive |  |  | O=C(Nc1nc2cccnc2s1)c1cnccn1
